Calls of active or inactive are those of the source. The rule behind the calls is not given here.
Legend:
[1] = tested on: PC-3; assay: Ability to stimulate PC3 cell proliferation by BrdU incorporation using colorimetric ELISA at 50 uM; assay type: functional, Homo sapiens
In short: (§1)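 PC-3 cells (DMEM, 10% FBS, 2 mM L-glutamine) seeded at 7 × 10⁴/well, settled 24 h at 37 °C, 5% CO₂. NE added (0, 0.1, 1, 10, 50 μM) for 16 h. BrdU present during the last 4 h; incorporation read by colorimetric BrdU cell-proliferation ELISA. Expressed as % growth vs untreated. Mean ± SD of three separate experiments.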

[2] = tested on: PC-3; assay: Ability to stimulate PC3 cell proliferation by BrdU incorporation using colorimetric ELISA at 10 uM; assay type: functional, Homo sapiens; in short: as §1
[3] = target: T1, Alpha-1A adrenergic receptor (Rattus norvegicus) (UniProt P43140); assay: ADRA1A blocking activity assessed by antagonism of (-)-NE induced contractions on isolated rat prostatic vas deferens; assay type: functional, tissue-based
T1 sequence (whole entry): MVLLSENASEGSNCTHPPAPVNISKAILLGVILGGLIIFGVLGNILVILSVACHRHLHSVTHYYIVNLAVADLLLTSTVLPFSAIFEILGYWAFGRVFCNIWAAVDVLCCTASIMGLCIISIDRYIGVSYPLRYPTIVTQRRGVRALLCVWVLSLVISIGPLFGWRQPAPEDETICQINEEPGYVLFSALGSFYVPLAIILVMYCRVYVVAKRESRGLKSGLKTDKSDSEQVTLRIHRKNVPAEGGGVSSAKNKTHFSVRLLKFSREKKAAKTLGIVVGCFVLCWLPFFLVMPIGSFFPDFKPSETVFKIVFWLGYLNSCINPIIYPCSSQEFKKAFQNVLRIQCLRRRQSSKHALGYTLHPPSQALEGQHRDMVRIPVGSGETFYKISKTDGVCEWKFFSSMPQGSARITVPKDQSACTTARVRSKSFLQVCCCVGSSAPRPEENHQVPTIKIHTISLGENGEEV
In short: (§2)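 Isolated rat tissue: each antagonist concentration tested four times over 0.01–1 μM; pK_B calculated by van Rossum method from shifts of (-)-noradrenaline contraction curves (vas deferens, α1A; thoracic aorta, α1D) or (-)-phenylephrine contraction curves (spleen, α1B).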

[4] = target: T2, Alpha-1D adrenergic receptor (Rattus norvegicus) (UniProt P23944); assay: ADRA1D blocking activity assessed by antagonism of (-)-NE induced contractions on isolated rat thoracic aorta; assay type: functional, tissue-based; in short: as §2
T2 sequence (whole entry): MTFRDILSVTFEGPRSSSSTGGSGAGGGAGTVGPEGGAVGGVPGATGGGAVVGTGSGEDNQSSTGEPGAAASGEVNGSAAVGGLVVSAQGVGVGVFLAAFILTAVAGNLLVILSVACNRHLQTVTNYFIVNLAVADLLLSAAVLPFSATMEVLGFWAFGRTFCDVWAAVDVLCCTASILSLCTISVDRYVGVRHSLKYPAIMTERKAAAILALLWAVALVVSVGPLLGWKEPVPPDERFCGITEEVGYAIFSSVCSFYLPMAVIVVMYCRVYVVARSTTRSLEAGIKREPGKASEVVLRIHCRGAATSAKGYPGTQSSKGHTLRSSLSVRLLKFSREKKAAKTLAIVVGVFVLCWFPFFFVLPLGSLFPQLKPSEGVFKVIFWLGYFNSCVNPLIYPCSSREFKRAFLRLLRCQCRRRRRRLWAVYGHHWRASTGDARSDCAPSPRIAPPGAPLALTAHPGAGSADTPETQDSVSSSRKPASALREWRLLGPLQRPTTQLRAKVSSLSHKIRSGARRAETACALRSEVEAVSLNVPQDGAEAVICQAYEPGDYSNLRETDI

[5] = target: T3, Alpha-1B adrenergic receptor (Rattus norvegicus) (UniProt P15823); assay: ADRA1B blocking activity assessed by antagonism of (-)-phenylephrine induced contractions on isolated rat spleen; assay type: functional, tissue-based; in short: as §2
T3 sequence (whole entry): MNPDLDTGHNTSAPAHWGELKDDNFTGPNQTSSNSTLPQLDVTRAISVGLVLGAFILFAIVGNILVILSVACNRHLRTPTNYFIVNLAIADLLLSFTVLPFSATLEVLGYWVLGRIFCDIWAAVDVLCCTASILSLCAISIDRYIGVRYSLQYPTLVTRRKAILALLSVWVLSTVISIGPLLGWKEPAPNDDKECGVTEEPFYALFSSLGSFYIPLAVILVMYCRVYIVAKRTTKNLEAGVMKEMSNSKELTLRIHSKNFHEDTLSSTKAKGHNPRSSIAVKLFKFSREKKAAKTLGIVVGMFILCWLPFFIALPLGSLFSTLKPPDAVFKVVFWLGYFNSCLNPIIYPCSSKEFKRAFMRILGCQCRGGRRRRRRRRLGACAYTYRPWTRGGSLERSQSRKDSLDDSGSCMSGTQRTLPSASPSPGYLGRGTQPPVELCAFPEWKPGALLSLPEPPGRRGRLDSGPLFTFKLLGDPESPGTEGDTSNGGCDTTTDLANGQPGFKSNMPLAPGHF

[6] = tested on: PC-3; assay: Cytotoxic activity on human PC3 prostate cancer cells by SRB assay; assay type: functional; conditions: Homo sapiens, PC-3
In short: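 NCI-protocol SRB assay on PC-3 cells grown in DMEM/10% FBS/2 mM glutamine. Seeded 24 h, then compounds in medium for 48 h at 37 °C, 5% CO2, in quadruplicate. A time-zero plate was read. Cells TCA-fixed, stained with 0.4% SRB, absorbance at 520 nm. GI50, TGI and LC50 interpolated from % growth versus log concentration.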

[7] = tested on: PC-3; assay: Inhibition of NE-induced increase of PC3 cell proliferation using ELISA BrdU; assay type: functional, cell-based; conditions: Homo sapiens
In short: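 PC-3 cells (7×10^4/well) plated 24 h, then given noradrenaline (0–50 μM) alone or with antagonist (1 μM, or 0.5 μM for one compound) for 16 h. BrdU added for the last 4 h and read by colorimetric ELISA as % growth; mean ± SD of three experiments.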

Row | SMILES | Activity [1] | Activity [2] | pKb [3] | pKb [4] | pKb [5] | TGI [6] | Activity [7] | GI50 [6] | LC50 (50% lethal concentration) [6]
1 | NC[C@H](O)c1ccc(O)c(O)c1 [NOREPINEPHRINE] | 65% | 33% |  |  |  |  |  |  | 
2 | COc1cc2nc(N3CCN(C(=O)C4COc5ccccc5O4)CC3)nc(N)c2cc1OC (centres undefined) [DOXAZOSIN] |  |  | 8.69 | 8.97 | 9.51 | 49 µM | inactive |  | 
3 | CCOc1ccc(COc2ccccc2OCCNCCOc2c(OC)cccc2OC)cc1 |  |  | 8.5 | 9.11 | 8.23 | 18.2 µM |  | 5.2 µM | 51.3 µM
4 | COc1cccc(OC)c1OCCNCCOc1ccccc1OCc1ccc(OC(C)C)cc1 |  |  | 8.17 | 9.14 | 8.62 | 17.8 µM |  | 2 µM | 63.1 µM

Reference: ChEMBL document CHEMBL1141864, “Structure-activity relationships in 1,4-benzodioxan-related compounds. 8.(1) {2-[2-(4-chlorobenzyloxy)phenoxy]ethyl}-[2-(2,6-dimethoxyphenoxy)ethyl]amine (clopenphendioxan) as a tool to highlight the involvement of alpha1D- and alpha1B-adrenoreceptor subtypes in the regulation of human PC-3 …” (J Med Chem, 2005)
